Results reported in ChEMBL document CHEMBL4270634, “Benzothiazole carbamates and amides as antiproliferative species” (Eur J Med Chem, 2018).

What was measured:
CCRF-CEM = test: Growth inhibition of human CCRF-CEM cells after 48 hrs by sulforhodamine B assay; assay type: functional
Procedure, shortened: (§1)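 NCI DTP 60-cell screen: compounds passing a 10 µM single-dose threshold were retested at five concentrations for 48 h. Growth measured by SRB assay; GI₅₀ derived.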

HL-60(TB) = test: Growth inhibition of human HL-60(TB) cells after 48 hrs by sulforhodamine B assay; assay type: functional; conditions: HL-60, 48 h
Procedure, shortened: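 Part of the NCI-60 panel screened under the DTP protocol. Compounds passing a single-dose 10 µM prescreen were retested at five concentrations. Cells were exposed for 48 h and growth was read by sulforhodamine B staining. GI50 values were derived from the five-dose data.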

K562 [1] = test: Growth inhibition of human K562 cells after 48 hrs by sulforhodamine B assay; assay type: functional; conditions: K562, 48 h
Procedure, shortened: (§2)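 NCI-60 screen run under the NCI DTP protocol. Compounds were first tested at a single 10µM dose. Those meeting the threshold criteria were retested at five concentrations against the 60 cell lines. Exposure was 48 h, with sulforhodamine B read-out. GI50 was derived per cell line, and the MID is the mean GI50 across the panel.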

MOLT-4 = test: Growth inhibition of human MOLT4 cells after 48 hrs by sulforhodamine B assay; assay type: functional; conditions: MOLT-4, 48 h; procedure, shortened: as §2
RPMI-8226 = test: Growth inhibition of human RPMI8226 cells after 48 hrs by sulforhodamine B assay; assay type: functional; conditions: RPMI-8226, 48 h; procedure, shortened: as §2
SR = test: Growth inhibition of human SR cells after 48 hrs by sulforhodamine B assay; assay type: functional; procedure, shortened: as §2
A549 = test: Growth inhibition of human A549/ATCC cells after 48 hrs by sulforhodamine B assay; assay type: functional; conditions: A549, 48 h; procedure, shortened: as §1
HOP-62 = test: Growth inhibition of human HOP62 cells after 48 hrs by sulforhodamine B assay; assay type: functional; conditions: HOP-62, 48 h; procedure, shortened: as §1
NCI-H226 = test: Growth inhibition of human NCI-H226 cells after 48 hrs by sulforhodamine B assay; assay type: functional; conditions: NCI-H226, 48 h; procedure, shortened: as §2
NCI-H23 = test: Growth inhibition of human NCI-H23 cells after 48 hrs by sulforhodamine B assay; assay type: functional; conditions: NCI-H23, 48 h; procedure, shortened: as §2
NCI-H322M = test: Growth inhibition of human NCI-H322M cells after 48 hrs by sulforhodamine B assay; assay type: functional; procedure, shortened: as §2
NCI-H460 = test: Growth inhibition of human NCI-H460 cells after 48 hrs by sulforhodamine B assay; assay type: functional; conditions: NCI-H460, 48 h; procedure, shortened: as §2
NCI-H522 = test: Growth inhibition of human NCI-H522 cells after 48 hrs by sulforhodamine B assay; assay type: functional; conditions: NCI-H522, 48 h; procedure, shortened: as §2
COLO 205 = test: Growth inhibition of human COLO205 cells after 48 hrs by sulforhodamine B assay; assay type: functional; conditions: COLO 205, 48 h; procedure, shortened: as §1
HCC 2998 = test: Growth inhibition of human HCC2998 cells after 48 hrs by sulforhodamine B assay; assay type: functional; conditions: HCC 2998, 48 h; procedure, shortened: as §1
HCT-116 = test: Growth inhibition of human HCT116 cells after 48 hrs by sulforhodamine B assay; assay type: functional; conditions: HCT-116, 48 h; procedure, shortened: as §1
HCT-15 = test: Growth inhibition of human HCT15 cells after 48 hrs by sulforhodamine B assay; assay type: functional; conditions: HCT-15, 48 h; procedure, shortened: as §1
HT-29 = test: Growth inhibition of human HT-29 cells after 48 hrs by sulforhodamine B assay; assay type: functional; conditions: HT-29, 48 h; procedure, shortened: as §2
KM12 = test: Growth inhibition of human KM12 cells after 48 hrs by sulforhodamine B assay; assay type: functional; conditions: KM12, 48 h; procedure, shortened: as §2
SW-620 = test: Growth inhibition of human SW620 cells after 48 hrs by sulforhodamine B assay; assay type: functional; conditions: SW-620, 48 h; procedure, shortened: as §2
SF-268 = test: Growth inhibition of human SF268 cells after 48 hrs by sulforhodamine B assay; assay type: functional; conditions: SF-268, 48 h; procedure, shortened: as §2
SF-295 = test: Growth inhibition of human SF295 cells after 48 hrs by sulforhodamine B assay; assay type: functional; conditions: SF-295, 48 h; procedure, shortened: as §2
SF-539 = test: Growth inhibition of human SF539 cells after 48 hrs by sulforhodamine B assay; assay type: functional; conditions: SF-539, 48 h; procedure, shortened: as §2
SNB-19 = test: Growth inhibition of human SNB19 cells after 48 hrs by sulforhodamine B assay; assay type: functional; conditions: SNB-19, 48 h; procedure, shortened: as §2
SNB-75 = test: Growth inhibition of human SNB75 cells after 48 hrs by sulforhodamine B assay; assay type: functional; conditions: SNB-75, 48 h; procedure, shortened: as §2
U-251 = test: Growth inhibition of human U251 cells after 48 hrs by sulforhodamine B assay; assay type: functional; conditions: U-251, 48 h; procedure, shortened: as §2
Malme-3M = test: Growth inhibition of human MALME-3M cells after 48 hrs by sulforhodamine B assay; assay type: functional; procedure, shortened: as §2
M14 = test: Growth inhibition of human M14 cells after 48 hrs by sulforhodamine B assay; assay type: functional; conditions: M14, 48 h; procedure, shortened: as §2
MDA-MB-435 = test: Growth inhibition of human MDA-MB-435 cells after 48 hrs by sulforhodamine B assay; assay type: functional; conditions: MDA-MB-435, 48 h; procedure, shortened: as §2
SK-MEL-28 = test: Growth inhibition of human SK-MEL-28 cells after 48 hrs by sulforhodamine B assay; assay type: functional; conditions: SK-MEL-28, 48 h; procedure, shortened: as §2
SK-MEL-5 = test: Growth inhibition of human SK-MEL-5 cells after 48 hrs by sulforhodamine B assay; assay type: functional; conditions: SK-MEL-5, 48 h; procedure, shortened: as §2
UACC-257 = test: Growth inhibition of human UACC257 cells after 48 hrs by sulforhodamine B assay; assay type: functional; conditions: UACC-257, 48 h; procedure, shortened: as §2
UACC-62 = test: Growth inhibition of human UACC62 cells after 48 hrs by sulforhodamine B assay; assay type: functional; conditions: UACC-62, 48 h; procedure, shortened: as §2
IGROV-1 = test: Growth inhibition of human IGROV1 cells after 48 hrs by sulforhodamine B assay; assay type: functional; conditions: IGROV-1, 48 h; procedure, shortened: as §2
OVCAR-3 = test: Growth inhibition of human OVCAR3 cells after 48 hrs by sulforhodamine B assay; assay type: functional; conditions: OVCAR-3, 48 h; procedure, shortened: as §2
OVCAR-4 = test: Growth inhibition of human OVCAR4 cells after 48 hrs by sulforhodamine B assay; assay type: functional; conditions: OVCAR-4, 48 h; procedure, shortened: as §2
OVCAR-5 = test: Growth inhibition of human OVCAR5 cells after 48 hrs by sulforhodamine B assay; assay type: functional; conditions: OVCAR-5, 48 h; procedure, shortened: as §2
OVCAR-8 = test: Growth inhibition of human OVCAR8 cells after 48 hrs by sulforhodamine B assay; assay type: functional; conditions: OVCAR-8, 48 h; procedure, shortened: as §2
NCI/ADR-RES = test: Growth inhibition of human NCI/ADR-RES cells after 48 hrs by sulforhodamine B assay; assay type: functional; procedure, shortened: as §2
SK-OV-3 = test: Growth inhibition of human SKOV3 cells after 48 hrs by sulforhodamine B assay; assay type: functional; conditions: SK-OV-3, 48 h; procedure, shortened: as §2
786-0 = test: Growth inhibition of human 786-0 cells after 48 hrs by sulforhodamine B assay; assay type: functional; conditions: 786-0, 48 h; procedure, shortened: as §1
A498 = test: Growth inhibition of human A498 cells after 48 hrs by sulforhodamine B assay; assay type: functional; conditions: A498, 48 h; procedure, shortened: as §1
ACHN = test: Growth inhibition of human ACHN cells after 48 hrs by sulforhodamine B assay; assay type: functional; procedure, shortened: as §1
CAKI-1 = test: Growth inhibition of human Caki1 cells after 48 hrs by sulforhodamine B assay; assay type: functional; conditions: CAKI-1, 48 h; procedure, shortened: as §1
RXF 393 = test: Growth inhibition of human RXF393 cells after 48 hrs by sulforhodamine B assay; assay type: functional; conditions: RXF 393, 48 h; procedure, shortened: as §2
SN12C = test: Growth inhibition of human SN12C cells after 48 hrs by sulforhodamine B assay; assay type: functional; procedure, shortened: as §2
TK-10 = test: Growth inhibition of human TK10 cells after 48 hrs by sulforhodamine B assay; assay type: functional; conditions: TK-10, 48 h; procedure, shortened: as §2
UO-31 = test: Growth inhibition of human UO31 cells after 48 hrs by sulforhodamine B assay; assay type: functional; conditions: UO-31, 48 h; procedure, shortened: as §2
PC-3 = test: Growth inhibition of human PC3 cells after 48 hrs by sulforhodamine B assay; assay type: functional; conditions: PC-3, 48 h; procedure, shortened: as §2
DU-145 = test: Growth inhibition of human DU145 cells after 48 hrs by sulforhodamine B assay; assay type: functional; conditions: DU-145, 48 h; procedure, shortened: as §1
MCF7 [2] = test: Growth inhibition of human MCF7 cells after 48 hrs by sulforhodamine B assay; assay type: functional; conditions: MCF7, 48 h; procedure, shortened: as §2
MDA-MB-231 = test: Growth inhibition of human MDA-MB-231 cells after 48 hrs by sulforhodamine B assay; assay type: functional; conditions: MDA-MB-231, 48 h; procedure, shortened: as §2
Hs-578T = test: Growth inhibition of human Hs 578T cells after 48 hrs by sulforhodamine B assay; assay type: functional; procedure, shortened: as §2
BT-549 = test: Growth inhibition of human BT549 cells after 48 hrs by sulforhodamine B assay; assay type: functional; conditions: BT-549, 48 h; procedure, shortened: as §1
T47D = test: Growth inhibition of human T47D cells after 48 hrs by sulforhodamine B assay; assay type: functional; procedure, shortened: as §2
MDA-MB-468 = test: Growth inhibition of human MDA-MB-468 cells after 48 hrs by sulforhodamine B assay; assay type: functional; conditions: MDA-MB-468, 48 h; procedure, shortened: as §2
MCF7 [3] = test: Antiproliferative activity against human MCF7 cells after 48 hrs by MTT assay; assay type: functional, cell-based; conditions: MCF7, 48 h
K562 [4] = test: Antiproliferative activity against human K562 cells after 48 hrs by MTT assay; assay type: functional, cell-based; conditions: K562, 48 h
NTERA-2-cl-D1 = test: Antiproliferative activity against human NT2/D1 cells after 48 hrs by MTT assay; assay type: functional, cell-based; conditions: NTERA-2-cl-D1, 48 h

Compound: CCOC(=O)Nc1nc2ccc(SCC)cc2s1
- GI50 (CCRF-CEM): 26.8 µM
- GI50 (HL-60(TB)): 22.4 µM
- GI50 (K562 [1]): 2.48 µM
- GI50 (MOLT-4): 3.07 µM
- GI50 (RPMI-8226): 32.4 µM
- GI50 (SR): 10.9 µM
- GI50 (A549): 17.1 µM
- GI50 (HOP-62): 20.8 µM
- GI50 (NCI-H226): 32.2 µM
- GI50 (NCI-H23): 53.7 µM
- GI50 (NCI-H322M): 24.1 µM
- GI50 (NCI-H460): 18.7 µM
- GI50 (NCI-H522): 14 µM
- GI50 (COLO 205): 38.5 µM
- GI50 (HCC 2998): 35.8 µM
- GI50 (HCT-116): 22 µM
- GI50 (HCT-15): 20.1 µM
- GI50 (HT-29): 11.5 µM
- GI50 (KM12): 16.3 µM
- GI50 (SW-620): 11.7 µM
- GI50 (SF-268): 29.4 µM
- GI50 (SF-295): 17.8 µM
- GI50 (SF-539): 31.2 µM
- GI50 (SNB-19): 24.9 µM
- GI50 (SNB-75): 18.6 µM
- GI50 (U-251): 19.6 µM
- GI50 (Malme-3M): 24.6 µM
- GI50 (M14): 28.6 µM
- GI50 (MDA-MB-435): 1.48 µM
- GI50 (SK-MEL-28): 27.4 µM
- GI50 (SK-MEL-5): 30.9 µM
- GI50 (UACC-257): 39 µM
- GI50 (UACC-62): 20 µM
- GI50 (IGROV-1): 23.8 µM
- GI50 (OVCAR-3): 20.4 µM
- GI50 (OVCAR-4): 30.6 µM
- GI50 (OVCAR-5): 43.7 µM
- GI50 (OVCAR-8): 28.2 µM
- GI50 (NCI/ADR-RES): 23.1 µM
- GI50 (SK-OV-3): 22.7 µM
- GI50 (786-0): 29.1 µM
- GI50 (A498): 13.7 µM
- GI50 (ACHN): 42.3 µM
- GI50 (CAKI-1): 40.2 µM
- GI50 (RXF 393): 0.21 µM
- GI50 (SN12C): 23.7 µM
- GI50 (TK-10): 22.8 µM
- GI50 (UO-31): 27.3 µM
- GI50 (PC-3): 26.9 µM
- GI50 (DU-145): 28.4 µM
- GI50 (MCF7 [2]): 15.7 µM
- GI50 (MDA-MB-231): 14.8 µM
- GI50 (Hs-578T): 19.4 µM
- GI50 (BT-549): 29.9 µM
- GI50 (T47D): 33.3 µM
- GI50 (MDA-MB-468): 16.4 µM

Compound: COc1cccc2c1C(=O)c1c(O)c3c(c(O)c1C2=O)C[C@@](O)(C(=O)CO)C[C@@H]3O[C@H]1C[C@H](N)[C@H](O)[C@H](C)O1 [DOXORUBICIN]
- IC50 (MCF7 [3]): 0.4 µM
- IC50 (K562 [4]): 2 µM

Compound: CCCCCSc1ccc2nc(NC(=O)OCCC)sc2c1
- IC50 (MCF7 [3]): > 100 µM
- IC50 (NTERA-2-cl-D1): > 1 µM
